Data: ChEMBL document CHEMBL4673384, “Studying Histone Deacetylase Inhibition and Apoptosis Induction of Psammaplin A Monomers with Modified Thiol Group” (ACS Med Chem Lett, 2021)
Values belong to the compound of their own block, whether it stands above or below them. Activity calls are given as the source filed them. The calls are words filed in the database; no cut-off is given here.

Tests used:
[1] = tested on: HL-60; assay: Induction of apoptosis in human HL-60 cells assessed as necrotic cells at 1 uM incubated for 24 hrs by propidium iodide and annexin-V FITC staining based FACS analysis (reference value: 0.3 %); type: functional
[2] = tested on: HL-60; assay: Induction of apoptosis in human HL-60 cells assessed as early apoptotic cells at 1 uM incubated for 24 hrs by propidium iodide and annexin-V FITC staining based FACS analysis (reference value: 2.8 %); type: functional
[3] = tested on: HL-60; assay: Induction of apoptosis in human HL-60 cells assessed as cleavage of PARP at 0.5 to 2 uM after 24 hrs Western blot analysis; type: functional, cell-based; conditions: dose 0.5-2 µM
Method in brief: (§1)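 HL-60 cells were treated for 24 h at the indicated concentrations, then analysed by Western blot. Blots were probed for cleavage of PARP and caspase-3, -8 and -9. Ac-H3, Ac-α-tubulin and β-actin were also detected, with β-actin as the loading reference.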

[4] = molecular target: Histone deacetylase 2 (Homo sapiens, UniProt Q92769); assay: Inhibition of HDAC2 in human HL-60 cells assessed as increase in Ac-H3 level at 0.5 to 2 uM incubated for 24 hrs by Western blot analysis; type: cell-based; conditions: dose 0.5-2 µM
Sequence of Histone deacetylase 2 (Q92769 whole entry): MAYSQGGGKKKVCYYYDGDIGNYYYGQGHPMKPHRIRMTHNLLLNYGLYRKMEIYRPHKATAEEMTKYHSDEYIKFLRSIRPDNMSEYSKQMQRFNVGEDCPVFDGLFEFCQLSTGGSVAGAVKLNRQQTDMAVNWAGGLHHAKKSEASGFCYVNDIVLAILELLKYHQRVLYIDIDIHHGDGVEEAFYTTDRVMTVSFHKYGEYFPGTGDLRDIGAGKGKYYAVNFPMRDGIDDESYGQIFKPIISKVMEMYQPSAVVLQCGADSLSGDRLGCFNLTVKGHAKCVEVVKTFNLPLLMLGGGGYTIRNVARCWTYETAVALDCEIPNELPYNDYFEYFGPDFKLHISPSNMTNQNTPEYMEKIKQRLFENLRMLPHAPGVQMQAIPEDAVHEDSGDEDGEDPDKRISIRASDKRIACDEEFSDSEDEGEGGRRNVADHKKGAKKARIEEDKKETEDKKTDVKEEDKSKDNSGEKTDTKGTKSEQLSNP
Method in brief: (§2)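 Compound given to HL-60 cells for 24 h at the stated concentrations, then lysed. Acetyl-histone H3 and acetyl-α-tubulin levels were read by Western blot, with total H3, α-tubulin or β-actin as references.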

[5] = tested on: HL-60; assay: Induction of apoptosis in human HL-60 cells assessed as cleavage of caspase-9 at 0.5 to 2 uM after 24 hrs Western blot analysis; type: functional, cell-based; conditions: dose 0.5-2 µM; method in brief: as §1
[6] = tested on: HL-60; assay: Induction of apoptosis in human HL60 cells assessed as viable cells at 2 uM incubated for 24 hrs by propidium iodide and annexin-V FITC staining based FACS analysis (reference value: 92.05 %); type: functional; conditions: read-out: Activity
[7] = tested on: HL-60; assay: Induction of apoptosis in human HL-60 cells assessed as viable cells at 4 uM incubated for 24 hrs by propidium iodide and annexin-V FITC staining based FACS analysis (reference value: 92.05 %); type: functional; conditions: read-out: Activity
[8] = tested on: HL-60; assay: Induction of apoptosis in human HL-60 cells assessed as late apoptotic cells at 4 uM incubated for 24 hrs by propidium iodide and annexin-V FITC staining based FACS analysis (reference value: 4.2 %); type: functional
[9] = tested on: HL-60; assay: Induction of apoptosis in human HL-60 cells assessed as early apoptotic cells at 4 uM incubated for 24 hrs by propidium iodide and annexin-V FITC staining based FACS analysis (reference value: 2.9 %); type: functional
[10] = tested on: HL-60; assay: Induction of apoptosis in human HL-60 cells assessed as late apoptotic cells at 1 uM incubated for 24 hrs by propidium iodide and annexin-V FITC staining based FACS analysis (reference value: 4.2 %); type: functional
[11] = molecular target: Histone deacetylase 3 (Homo sapiens) (UniProt O15379); assay: Inhibition of HDAC3 in human HL-60 cells assessed as increase in Ac-H3 level at 0.5 to 8 uM incubated for 24 hrs by Western blot analysis; type: cell-based; conditions: dose 0.5-8 µM; method in brief: as §2
Sequence of Histone deacetylase 3 (Homo sapiens) (O15379 whole entry): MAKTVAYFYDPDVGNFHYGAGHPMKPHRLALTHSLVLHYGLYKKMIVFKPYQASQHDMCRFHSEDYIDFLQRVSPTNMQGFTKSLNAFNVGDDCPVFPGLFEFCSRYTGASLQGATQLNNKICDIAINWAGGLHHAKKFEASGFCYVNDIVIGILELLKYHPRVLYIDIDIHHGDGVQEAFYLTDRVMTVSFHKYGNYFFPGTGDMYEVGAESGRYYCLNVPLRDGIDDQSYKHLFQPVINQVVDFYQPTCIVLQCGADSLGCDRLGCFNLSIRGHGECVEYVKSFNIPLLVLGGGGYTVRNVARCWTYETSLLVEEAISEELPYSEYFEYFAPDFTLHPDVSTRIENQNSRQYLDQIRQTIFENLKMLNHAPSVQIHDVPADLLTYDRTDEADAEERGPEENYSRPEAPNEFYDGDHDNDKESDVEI

[12] = tested on: HL-60; assay: Induction of apoptosis in human HL-60 cells assessed as necrotic cells at 1 uM incubated for 24 hrs by propidium iodide and annexin-V FITC staining based FACS analysis (reference value: 0.5 %); type: functional
[13] = tested on: HL-60; assay: Induction of apoptosis in human HL-60 cells assessed as cleavage of PARP at 0.5 to 8 uM after 24 hrs Western blot analysis; type: functional, cell-based; conditions: dose 0.5-8 µM; method in brief: as §1
[14] = tested on: HL-60; assay: Induction of apoptosis in human HL60 cells assessed as necrotic cells at 4 uM incubated for 24 hrs by propidium iodide and annexin-V FITC staining based FACS analysis (reference value: 0.5 %); type: functional
[15] = tested on: HL-60; assay: Induction of apoptosis in human HL-60 cells assessed as cleavage of caspase-3 at 0.5 to 8 uM after 24 hrs Western blot analysis; type: functional, cell-based; conditions: dose 0.5-8 µM; method in brief: as §1
[16] = tested on: HL-60; assay: Induction of apoptosis in human HL-60 cells assessed as viable cells at 1 uM incubated for 24 hrs by propidium iodide and annexin-V FITC staining based FACS analysis (reference value: 92.5 %); type: functional; conditions: read-out: Activity
[17] = tested on: HL-60; assay: Induction of apoptosis in human HL-60 cells assessed as cleavage of caspase-9 at 0.5 to 8 uM after 24 hrs Western blot analysis; type: functional, cell-based; conditions: dose 0.5-8 µM; method in brief: as §1
[18] = tested on: HL-60; assay: Induction of apoptosis in human HL-60 cells assessed as cleavage of caspase-8 at 0.5 to 8 uM after 24 hrs Western blot analysis; type: functional, cell-based; conditions: dose 0.5-8 µM; method in brief: as §1
[19] = tested on: HL-60; assay: Induction of apoptosis in human HL-60 cells assessed as necrotic cells at 2 uM incubated for 24 hrs by propidium iodide and annexin-V FITC staining based FACS analysis (reference value: 0.5 %); type: functional
[20] = Toxicity in mouse LL/2 cells inoculated C57BL/6J mouse assessed as effect on body weight by measuring end body weight at 100 mg/kg, ip administered for 12 days and measured for every 2 days (reference value: 17.8 +/- 0.7 g); type: organism-based; conditions: in vivo, 288 h, time 12 day
[21] = tested on: HL-60; assay: Induction of apoptosis in human HL-60 cells assessed as necrotic cells at 8 uM incubated for 24 hrs by propidium iodide and annexin-V FITC staining based FACS analysis (reference value: 0.5 %); type: functional
[22] = tested on: HL-60; assay: Induction of apoptosis in human HL-60 cells assessed as viable cells at 8 uM incubated for 24 hrs by propidium iodide and annexin-V FITC staining based FACS analysis (reference value: 92.05 %); type: functional; conditions: read-out: Activity
[23] = Antitumor activity against mouse LL/2 cells inoculated in C57BL/6J mouse assessed as tumor growth inhibition at 100 mg/kg, ip administered for 12 days; type: functional, Lewis lung carcinoma; parameters: scale not given: the % may be the effect or the level left; conditions: time 12 day

inhibition [4]: Active
Compound: O=C(CCNC(=O)/C(Cc1ccc(O)c(Br)c1)=N/O)NO
Activity [1]: 0.5% | Activity [2]: 7.1% | Activity [3]: Active | Activity [5]: Active

inhibition [11]: Active
Compound: O=C(NCCSSCCNC(=O)/C(Cc1ccc(O)c(Br)c1)=N/O)/C(Cc1ccc(O)c(Br)c1)=N/O [PSAMMAPLIN A]
viability at 2 µM [6]: 67.1% | viability at 4 µM [7]: 66.2% | Activity [8]: 26.7% | Activity [9]: 3.4% | Activity [10]: 7.8% | Activity [12]: 0.8% | Activity [13]: Active | Activity [14]: 3.7% | Activity [15]: Active | viability at 1 µM [16]: 88.8% | Activity [17]: Active | Activity [18]: Active | Activity [19]: 3.9%

inhibition [11]: Active
Compound: O=C(NCCS)/C(Cc1ccc(O)c(Br)c1)=N/O
Activity [20]: 16.9 g | viability at 2 µM [6]: 93.6% | viability at 4 µM [7]: 93.3% | Activity [8]: 4.7% | Activity [9]: 1.6% | Activity [21]: 3.3% | Activity [13]: Active | Activity [14]: 0.3% | viability at 8 µM [22]: 68.3% | Activity [23]: 62% | Activity [15]: Active | Activity [17]: Active | Activity [18]: Active | Activity [19]: 0.3%
